Bioassay records: PubChem BioAssay, several laboratories
The list is not random: actives were taken first. Their share in the collection is about 2.9%.
RanGTP-Impb inh = inhibitors of RanGTP-importin-beta interaction, primary screen, biochemical, FRET, CFP-Ran, YFP-importin-beta, homogeneous; inhibition, % (concentration not given with the values); 1.1% of 300,000 active; Ran GTPase (GTP-bound) - importin-beta complex; cell-free CFP-Ran/YFP-importin-beta FRET ratio;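 active means more than half of the replicate wells show a fall in the fluorescence ratio signal beyond about 16%, limit read from the data, passing the limit was not always enough; inconclusive means exactly half of the replicate wells pass the set limit; inactive means fewer than half of replicates pass the limit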;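 further: 0% = DMSO wells and 100% = Ran loaded with GDP instead of GTP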
RBBP9 inhibitor = human RBBP9 inhibitors, primary screen, biochemical, fluorescence polarization, FP-Rh probe, HTS; Serine hydrolase RBBP9 (Homo sapiens), O75884; recombinant RBBP9; inhibition, % at 7.94 µM; 0.2% of 220,000 active; AID 1515, 2009;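 active means inhibition above the campaign mean of all tested compounds plus 3 SD, cut at about 14% in these data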;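 further: plate controls were DMSO wells with RBBP9 for no effect and wells lacking RBBP9 protein for full effect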
Target sequence (O75884 whole entry, looked up): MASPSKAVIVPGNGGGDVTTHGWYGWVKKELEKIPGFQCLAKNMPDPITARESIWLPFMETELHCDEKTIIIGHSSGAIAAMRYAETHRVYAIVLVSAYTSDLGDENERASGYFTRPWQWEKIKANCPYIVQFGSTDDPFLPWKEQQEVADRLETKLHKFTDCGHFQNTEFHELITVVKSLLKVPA
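Test system – recombinant human RBBP9 · Input – RBBP9 2.5 µM in dispensing solution, pre-mixing · Medium – Tris buffer pH 8.0, NaCl, Pluronic · Schedule – preincubation 30 min plus labeling 45 min at 25 °C · Measured by – fluorescence polarization · Measure – % inhibition · Controls – DMSO and no-protein wells · Replicates – one well per compound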
Hck-Nef inh = inhibitors of Nef-activated human Hck kinase, primary screen, biochemical, Z-Lyte FRET, 384-well, Hck-YEEI. Recombinant Hck-YEEI plus Nef, Z-Lyte FRET kinase assay. Tyrosine-protein kinase HCK (Homo sapiens), P08631. AID 463187, 2010. inhibition, % at 20 µM. 0.68% of 220,000 active;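 active means Hck-Nef kinase inhibition above about 50%, limit read from the data; inactive means inhibition below that limit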;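 further: 0% = DMSO with Hck plus Nef and 100% = Hck alone without Nef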
Target sequence (P08631 whole entry, looked up): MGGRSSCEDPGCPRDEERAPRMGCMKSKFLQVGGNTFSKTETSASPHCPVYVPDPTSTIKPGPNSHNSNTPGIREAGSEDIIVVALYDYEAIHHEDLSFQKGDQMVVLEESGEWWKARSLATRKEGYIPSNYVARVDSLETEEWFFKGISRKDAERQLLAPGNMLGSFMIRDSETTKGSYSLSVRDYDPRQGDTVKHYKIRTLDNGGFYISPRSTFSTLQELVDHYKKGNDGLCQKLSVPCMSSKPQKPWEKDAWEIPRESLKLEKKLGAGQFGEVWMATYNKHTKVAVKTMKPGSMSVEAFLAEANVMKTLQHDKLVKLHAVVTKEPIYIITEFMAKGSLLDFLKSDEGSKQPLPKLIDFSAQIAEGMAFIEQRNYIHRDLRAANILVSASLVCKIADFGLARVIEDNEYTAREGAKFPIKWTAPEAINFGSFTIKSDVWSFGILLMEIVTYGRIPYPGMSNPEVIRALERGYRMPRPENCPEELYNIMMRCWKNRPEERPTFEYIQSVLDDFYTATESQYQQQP
PfM18AAP inh-1 = PfM18AAP inhibitors, malaria aminopeptidase, primary screen, biochemical, QFRET, recombinant enzyme; H-Glu-NHMec fluorogenic cleavage; inhibition, % at 7.35 µM; 1.2% of 290,000 active;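 active means inhibition above the campaign mean inhibition over all tested compounds plus 3 SD, cut at about 28% in these data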;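 further: 0% = plate median of test compound wells and 100% = 2 mM ZnCl2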
Runt-CBFb FRET = inhibitors of RUNX1 Runt–CBFb binding, primary screen, biochemical, FRET, Cerulean-Runt, Venus-CBFb, uHTS; Cerulean-Runt/Venus-CBFb FRET ratio 530/480, 1 h; inhibition, % at 20 µM; 0.46% of 220,000 active; Runt-related transcription factor 1 (Homo sapiens) + Core-binding factor subunit beta …; AID 1496, 2009;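 active means inhibition over about 50% at 20 µM in the single-dose screen, limit read from the data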;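 further: 0% = DMSO wells and 100% = excess unlabeled CBFb competitor control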
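Doses: 20 µM compound in 1% DMSO | Material: Cerulean-labeled Runt domain protein | Amount: Each fluorescent fusion protein 100 nM | Schedule: Two 1 h room-temperature incubations shielded from light | Measured by: FRET fluorescence | Evaluation: Loss of energy transfer signal | Controls: Unlabeled CBFb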
Runt-SMMHC FRET = inhibitors of RUNX1 Runt–CBFb-SMMHC binding, primary screen, biochemical, FRET, Cerulean-Runt, Venus-CBFb-SMMHC, uHTS | Runt-related transcription factor 1 (Homo sapiens) + Core-binding factor subunit beta … | Cerulean-Runt/Venus-CBFb-SMMHC FRET ratio 530/480, 1 h | inhibition, % at 20 µM | 0.74% of 220,000 active;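 active means mean inhibition across duplicate retests at 20 µM reaching about 50%, limit read from the data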;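 further: 0% = DMSO wells and 100% = wells with excess untagged CBFb-SMMHC; inhibitors lower the FRET ratio by blocking Runt binding to CBFb-SMMHC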
PfM18AAP inh-2 = PfM18AAP inhibitors, malaria aminopeptidase, confirmation, biochemical, QFRET, recombinant enzyme, triplicate; 28% of 2,400 active; H-Glu-NHMec fluorogenic cleavage; shares compounds with PfM18AAP inh-1; inhibition, % at 7.35 µM;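 active means mean inhibition over replicate wells above the hit cutoff set for the earlier primary screen, cut at about 29% in these data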;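 further: 0% = median of test compound wells and 100% = 2 mM ZnCl2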
CTSL1 counter = cathepsin L1 inhibitors, retest, confirmation, counter-screen for PFM18AAP inhibitor project, biochemical, QFRET, triplicate; shares compounds with PfM18AAP inh-1; purified cathepsin L1, Z-Leu-Arg-MCA fluorescence; inhibition, % at 5.96 µM; 2,400 tested, under 10 active; AID 2178, 2009;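 active means average inhibition across replicates above the hit cutoff set in the earlier primary screen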;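 further: 0% = median of test compound wells and 100% = Z-Phe-Ala-diazomethylketone 1 µM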
* marks the source's active call; other numbers are inactive results; u = inconclusive; x = no result given.

SMILES	RanGTP-Impb inh	RBBP9 inhibitor	Hck-Nef inh	PfM18AAP inh-1	Runt-CBFb FRET	Runt-SMMHC FRET	PfM18AAP inh-2	CTSL1 counter
O=C(Nn1c(O)c(C=C2N=c3ccccc3=N2)sc1=S)c1ccccc1Cl	u	-1.1	7.5	53.6*	5.5	-0.4	-30.5	-0.7
Cc1cc(NC(=O)CN2CCN(c3ccc(O)cc3)CC2)no1	7.2	4.0	0.7	34.7*	x	31.9	-13.4	0.6
CCc1noc(C)c1C(=O)Nc1ccc(F)c(F)c1	3.3	x	x	x	x	x	x	x
Cc1ccc(-c2nn3c(C)nnc3s2)cc1NC(=O)c1ccc(-c2cccc(Cl)c2)o1	10.4	-7.0	15.2	14.1	11.9	-3.6	x	x
CC[n+]1c(C)sc2c3ccsc3ccc21	-2.9	-5.1	18.4	55.5*	0.1	49.5	8.8	5.5
c1ccc(-c2ccc(CNC3CC3)cc2)cc1	-3.0	x	x	3.8	x	x	x	x
COc1ccccc1OCCNC(=O)Cc1ccc(S(=O)(=O)N2CCOCC2)s1	2.9	x	x	x	x	x	x	x
NC(=O)CCN1CCN(C(=O)c2ccc3nc(Cc4cccc(Cl)c4)oc3c2)CC1	-0.3	x	x	4.9	x	x	x	x
Cc1cc(/C=C2\SC(=O)N(C)C2=O)c(C)n1-c1ccc(O)cc1	-2.5	x	x	33.0*	x	x	-47.5	-2.4
CCN(CC(=O)Nc1ccc(NC(C)=O)cc1)C(=O)CCCc1nc2ccccc2c(=O)[nH]1	0.4	x	x	x	x	x	x	x
Cc1ccc(Cn2c(=N)c(C(=O)NCCN3CCOCC3)cc3c(=O)n4ccccc4nc32)cc1	-1.3	x	x	-0.7	x	x	x	x
O=C(NNC(=O)c1ccc2ccccc2c1O)NC1CCCCC1	3.6	x	x	48.8*	x	x	7.0	-1.2
Oc1cccc(/C=N/Nc2nn3cnnc3c3ccccc23)c1	-4.0	-7.6	29.0	17.5	-2.1	1.2	x	x
CCCCNC(=O)NNc1nc(Cl)cc(C)c1C#N	-1.8	0.7	-8.3	53.9*	9.5	1.7	44.7*	-0.2
CN(C)c1ccc(P(=O)(OC2CCCCC2)C(O)c2ccncc2)cc1 (stereo unspecified)	-1.5	-0.3	-13.3	-9.0	1.5	-2.9	x	x
Cc1ccc(C(=O)NNC(=O)c2ccc3ccccc3c2O)cc1	-3.6	x	x	27.6	x	x	x	x
O=C(NCc1ccccn1)c1ccc2c(c1)N(Cc1ccccc1)CCS2	5.2	-1.3	7.3	6.1	2.7	-0.4	x	x
O=C(O)c1cc([N+](=O)[O-])c(N2CCCC2)c([N+](=O)[O-])c1	1.3	4.1	-0.4	38.1*	-6.4	-1.9	13.5	0.2
COc1ccc(-n2c(SCC(=O)Nc3cccc(S(N)(=O)=O)c3)nc3ccccc3c2=O)cc1OC	0.4	-13.9	2.6	3.5	-0.3	2.6	x	x
COc1cc(-c2c(C#N)c(N)nc3[nH]c(=S)[nH]c(=O)c23)ccc1O	0.6	x	x	33.3*	x	x	20.8	6.7
COc1ccc(-c2ccc(-c3noc(C)n3)c(OC)n2)cc1	-0.3	-5.0	0.2	-5.2	0.0	2.6	x	x
O=C(Nc1cccc(C(F)(F)F)c1)Nn1cnnc1	3.4	x	x	69.9*	x	x	64.2*	0.0
O=C1CCCCCCC1Sc1ccccc1[N+](=O)[O-] (stereo unspecified)	0.6	-10.4	-22.4	38.1*	37.8	5.7	-47.8	-0.1
C=CCn1c(-c2cc3cccc(OC)c3o2)n[nH]c1=S	-19.3	-4.2	12.4	33.1*	8.2	14.0	-10.4	1.1
CC1CN(C(=O)CCCN2C(=O)c3ccccc3C2=O)CC(C)O1 (stereo unspecified)	2.7	x	x	-17.6	x	x	x	x
SMILES	RanGTP-Impb inh	RBBP9 inhibitor	Hck-Nef inh	PfM18AAP inh-1	Runt-CBFb FRET	Runt-SMMHC FRET	PfM18AAP inh-2	CTSL1 counter
O=C(Nc1cccc(Cl)c1)Nn1cnnc1	6.2	-0.3	11.8	67.1*	1.1	-1.3	57.5*	-3.6
N#Cc1nc(COc2ccc(-c3ccccc3)cc2)oc1NCCCN1CCOCC1	5.3	0.9	2.1	-10.6	-1.3	-0.9	x	x
NNc1ccc2nncn2n1	-0.5	0.8	18.1	39.8*	1.3	2.7	38.9*	-4.8
CCC(=O)N1N=C(c2cccs2)CC1c1ccc(OC)cc1 (stereo unspecified)	-0.2	x	x	-2.1	x	x	x	x
COc1cc(/C=N/N2CCN(Cc3ccccc3)CC2)cc(OC)c1OC(C)=O	1.4	x	x	36.2*	x	x	3.2	2.5
O=C(CSc1ccc2ccccc2c1)NCCc1ccc(O)c(O)c1	5.3	0.7	2.3	56.6*	41.9	38.2	41.0*	4.1
COc1ccc(C2=Nc3ccccc3OC2)cc1	0.8	-3.0	3.4	39.1*	12.4	-3.1	-26.0	-1.3
O=C(O)CC1CCC(=C(Cl)Cl)C1 (stereo unspecified)	x	6.4	0.3	64.2*	-1.6	-0.2	-24.8	2.8
O=C1C=C(Nc2ccc(O)cc2)CC(c2ccco2)C1 (stereo unspecified)	8.8	-8.6	6.9	42.2*	14.9	12.3	-24.7	-1.3
